Measurements published in ChEMBL document CHEMBL1146983, “The design and synthesis of human branched-chain amino acid aminotransferase inhibitors for treatment of neurodegenerative diseases” (Bioorg Med Chem Lett, 2006).

molecular target: T1, Branched-chain-amino-acid aminotransferase, cytosolic (Homo sapiens, UniProt P54687); assay: Inhibition of human BCATc
T1 sequence (P54687 whole entry): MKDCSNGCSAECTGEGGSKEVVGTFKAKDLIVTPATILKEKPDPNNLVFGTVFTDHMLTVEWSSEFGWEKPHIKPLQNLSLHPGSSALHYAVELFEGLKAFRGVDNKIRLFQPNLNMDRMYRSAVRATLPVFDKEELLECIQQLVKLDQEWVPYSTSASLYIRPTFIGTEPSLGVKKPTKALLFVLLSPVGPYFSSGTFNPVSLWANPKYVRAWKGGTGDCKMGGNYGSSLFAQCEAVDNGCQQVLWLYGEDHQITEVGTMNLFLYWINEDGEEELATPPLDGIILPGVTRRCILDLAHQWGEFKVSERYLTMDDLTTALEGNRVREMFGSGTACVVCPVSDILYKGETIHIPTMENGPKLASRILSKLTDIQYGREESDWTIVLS
How it was run: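 Recombinant hBCATc (E. coli-expressed, purified; 50-100 nM) coupled to saturating purified bovine liver GDH. Mix: 25 mM NaPi pH 7.8, 0.75 mM L-leucine, 0.5 mM α-ketoglutarate, 10 μM pyridoxal phosphate, 1 mM NAD+, 4 mM ADP, 2 mM DTT, 12.5 mM EDTA, 1% DMSO final. 37 °C; A340 read over 20 min. IC50 from 8 to 10 point curves.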

SMILES	IC50 [µM]
O=C(NNS(=O)(=O)c1cccc(Cl)c1)c1cccc2c1oc1ccccc12	> 35
Cc1ccccc1S(=O)(=O)NNC(=O)c1ccc2oc3ccccc3c2c1	3.2
O=C(NNS(=O)(=O)c1ccccc1)c1ccc2oc3ccccc3c2c1	2.35
O=C(NNS(=O)(=O)c1ccccc1)c1cc2cc(Cl)ccc2o1	4.2
Cc1ccccc1S(=O)(=O)NNC(=O)c1cc2cc(Cl)ccc2[nH]1	1.16
O=C(NNS(=O)(=O)c1ccccc1)c1cc2ccccc2[nH]1	36
O=C(NNS(=O)(=O)c1ccccc1)c1cnc2ccccc2c1	33.3
Cc1cccc(S(=O)(=O)NNC(=O)c2cc3cc(Cl)ccc3o2)c1	1.2
O=C(NNS(=O)(=O)c1ccccc1)c1ccc2ncccc2c1	13.3
Cc1cccc(S(=O)(=O)NNC(=O)c2cccc3c2oc2ccccc23)c1	2.8

Second part, the molecule after the results:

IC50 [µM]	SMILES
18.3	O=C(NNS(=O)(=O)c1ccccc1)c1cc2ccccc2o1
15	O=C(NNS(=O)(=O)c1ccccc1)c1cc2cc(Br)ccc2[nH]1
2.5	O=C(NNS(=O)(=O)c1ccccc1)c1cc2cc(Br)ccc2o1
56.8	COc1ccc2[nH]c(C(=O)NNS(=O)(=O)c3ccccc3)cc2c1
5.7	O=C(NNS(=O)(=O)c1ccccc1Cl)c1cc2cc(Cl)ccc2o1
